According to ChEMBL document CHEMBL3232844, “Synthesis and structure activity relationships of schweinfurthin indoles” (2014):

Experiments:
Type in all cases: functional
CCRF-CEM = assay: Cytotoxicity against human CCRF-CEM cells
HL-60(TB) = assay: Cytotoxicity against human HL-60(TB) cells
Outline: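 Tested within the NCI 60-cell-line screen, with GI50 as the read-out. Values are the average of two independent experiments. The lowest concentration tested was 10 nM.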

K562 = assay: Cytotoxicity against human K562 cells
Outline: (§1)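 Tested in a 60-cell-line human tumor panel screen; the read-out is growth inhibition, reported as GI50 for each cell line.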

MOLT-4 = assay: Cytotoxicity against human MOLT4 cells; outline: as §1
SR = assay: Cytotoxicity against human SR cells
Outline: (§2)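 Cell line run as part of the 60-cell-line screening panel; growth inhibition was reported as a GI50 for each line.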

HOP-62 = assay: Cytotoxicity against human HOP62 cells; outline: as §1
NCI-H226 = assay: Cytotoxicity against human NCI-H226 cells; outline: as §1
NCI-H23 = assay: Cytotoxicity against human NCI-H23 cells; outline: as §1
COLO 205 = assay: Cytotoxicity against human COLO205 cells; outline: as §1
HCC 2998 = assay: Cytotoxicity against human HCC2998 cells; outline: as §1
HCT-116 = assay: Cytotoxicity against human HCT116 cells; outline: as §1
[1] = Cytotoxicity against human HCT15 cells; outline: as §1
HT-29 = assay: Cytotoxicity against human HT-29 cells; outline: as §1
KM12 = assay: Cytotoxicity against human KM12 cells; outline: as §1
SF-268 = assay: Cytotoxicity against human SF268 cells; outline: as §1
SF-295 = assay: Cytotoxicity against human SF295 cells; outline: as §1
SF-539 = assay: Cytotoxicity against human SF539 cells; outline: as §1
SNB-75 = assay: Cytotoxicity against human SNB75 cells; outline: as §2
LOX IMVI = assay: Cytotoxicity against human LOXIMVI cells; outline: as §1
M14 = assay: Cytotoxicity against human M14 cells; outline: as §1
MDA-MB-435 = assay: Cytotoxicity against human MDA-MB-435 cells; outline: as §1
NCI-H460 = assay: Cytotoxicity against human NCI-H460 cells; outline: as §1
SK-MEL-2 = assay: Cytotoxicity against human SK-MEL-2 cells; outline: as §1
SK-MEL-5 = assay: Cytotoxicity against human SK-MEL-5 cells; outline: as §1
[2] = Cytotoxicity against human UACC257 cells; outline: as §2
[3] = Cytotoxicity against human UACC62 cells; outline: as §2
IGROV-1 = assay: Cytotoxicity against human IGROV1 cells; outline: as §1
[4] = Cytotoxicity against human OVCAR3 cells; outline: as §1
[5] = Cytotoxicity against human OVCAR4 cells; outline: as §1
[6] = Cytotoxicity against human OVCAR8 cells; outline: as §1
[7] = Cytotoxicity against human NCI-ADR-RES cells; outline: as §1
SK-OV-3 = assay: Cytotoxicity against human SKOV3 cells; outline: as §1
786-0 = assay: Cytotoxicity against human 786-0 cells; outline: as §1
CAKI-1 = assay: Cytotoxicity against human Caki1 cells; outline: as §1
RXF 393 = assay: Cytotoxicity against human RXF393 cells; outline: as §1
TK-10 = assay: Cytotoxicity against human TK10 cells; outline: as §2
PC-3 = assay: Cytotoxicity against human PC3 cells; outline: as §1
DU-145 = assay: Cytotoxicity against human DU145 cells; outline: as §1
MCF7 = assay: Cytotoxicity against human MCF7 cells; outline: as §1
MDA-MB-231 = assay: Cytotoxicity against human MDA-MB-231 cells; outline: as §1
BT-549 = assay: Cytotoxicity against human BT549 cells; outline: as §1
T47D = assay: Cytotoxicity against human T47D cells; outline: as §2
MDA-MB-468 = assay: Cytotoxicity against human MDA-MB-468 cells; outline: as §1
[8] = read-out: pLC50 (the source's name) (converted)

CC1(C)[C@H](O)CC[C@@]2(C)Oc3c(O)cc(/C=C/c4cc(O)c5cc[nH]c5c4)cc3C[C@H]12
GI50 (CCRF-CEM): 0.219 µM | CC50 (CCRF-CEM; [8]): > 100 µM | TGI (CCRF-CEM; read-out: pTGI (converted)): 14.1 µM | GI50 (HL-60(TB)): 0.0437 µM | CC50 (HL-60(TB); [8]): > 100 µM | TGI (HL-60(TB); read-out: pTGI (converted)): 4.79 µM | GI50 (K562): 0.263 µM | CC50 (K562; [8]): > 100 µM | TGI (K562; read-out: pTGI (converted)): 47.9 µM | GI50 (MOLT-4): 0.0437 µM | CC50 (MOLT-4; [8]): > 100 µM | TGI (MOLT-4; read-out: pTGI (converted)): 0.617 µM | GI50 (SR): 0.123 µM | CC50 (SR; [8]): > 100 µM | TGI (SR; read-out: pTGI (converted)): 21.4 µM | GI50 (HOP-62): 0.631 µM | CC50 (HOP-62; [8]): > 100 µM | TGI (HOP-62; read-out: pTGI (converted)): 7.08 µM | GI50 (NCI-H226): 19.5 µM | CC50 (NCI-H226; [8]): > 100 µM | TGI (NCI-H226; read-out: pTGI (converted)): 75.9 µM | GI50 (NCI-H23): 1.32 µM | CC50 (NCI-H23; [8]): 41.7 µM | TGI (NCI-H23; read-out: pTGI (converted)): 7.59 µM | GI50 (COLO 205): 2.19 µM | CC50 (COLO 205; [8]): 11.7 µM | TGI (COLO 205; read-out: pTGI (converted)): 4.79 µM | GI50 (HCC 2998): 3.16 µM | CC50 (HCC 2998; [8]): 39.8 µM | TGI (HCC 2998; read-out: pTGI (converted)): 14.1 µM | GI50 (HCT-116): 0.617 µM | CC50 (HCT-116; [8]): 8.13 µM | TGI (HCT-116; read-out: pTGI (converted)): 2.45 µM | GI50 ([1]; HCT-15): 0.832 µM | CC50 ([1]; HCT-15, read-out: pLC50 (the source's name) (converted)): > 100 µM | TGI ([1]; HCT-15, read-out: pTGI (converted)): 38 µM | GI50 (HT-29): 1.17 µM | CC50 (HT-29; [8]): 45.7 µM | TGI (HT-29; read-out: pTGI (converted)): 4.17 µM | GI50 (KM12): 0.447 µM | CC50 (KM12; [8]): 7.76 µM | TGI (KM12; read-out: pTGI (converted)): 1.95 µM | GI50 (SF-268): 0.589 µM | CC50 (SF-268; [8]): 79.4 µM | TGI (SF-268; read-out: pTGI (converted)): 26.3 µM | GI50 (SF-295; read-out: GI50): 0.089 µM | GI50 (SF-295; read-out: pGI50 (converted)): 0.0891 µM | CC50 (SF-295; [8]): 3.16 µM | TGI (SF-295; read-out: pTGI (converted)): 0.427 µM | GI50 (SF-539): 0.0204 µM | CC50 (SF-539; [8]): 6.17 µM | TGI (SF-539; read-out: pTGI (converted)): 0.724 µM | GI50 (SNB-75): 0.01 µM | CC50 (SNB-75; [8]): 56.2 µM | TGI (SNB-75; read-out: pTGI (converted)): 0.851 µM | GI50 (LOX IMVI): 0.178 µM | CC50 (LOX IMVI; [8]): 5.62 µM | TGI (LOX IMVI; read-out: pTGI (converted)): 1.58 µM | GI50 (M14): 0.138 µM | CC50 (M14; [8]): 8.32 µM | TGI (M14; read-out: pTGI (converted)): 0.646 µM | GI50 (MDA-MB-435): 0.661 µM | CC50 (MDA-MB-435; [8]): 51.3 µM | TGI (MDA-MB-435; read-out: pTGI (converted)): 9.55 µM | GI50 (NCI-H460): 0.55 µM | CC50 (NCI-H460; [8]): 6.31 µM | TGI (NCI-H460; read-out: pTGI (converted)): 2.14 µM | GI50 (SK-MEL-2): 0.759 µM | CC50 (SK-MEL-2; [8]): 97.7 µM | TGI (SK-MEL-2; read-out: pTGI (converted)): 21.4 µM | GI50 (SK-MEL-5): 0.372 µM | CC50 (SK-MEL-5; [8]): 3.98 µM | TGI (SK-MEL-5; read-out: pTGI (converted)): 1.51 µM | GI50 ([2]; UACC-257): 3.8 µM | CC50 ([2]; UACC-257, read-out: pLC50 (the source's name) (converted)): 66.1 µM | TGI ([2]; UACC-257, read-out: pTGI (converted)): 16.2 µM | GI50 ([3]; UACC-62): 0.617 µM | CC50 ([3]; UACC-62, read-out: pLC50 (the source's name) (converted)): 33.9 µM | TGI ([3]; UACC-62, read-out: pTGI (converted)): 6.46 µM | GI50 (IGROV-1): 2.51 µM | CC50 (IGROV-1; [8]): 97.7 µM | TGI (IGROV-1; read-out: pTGI (converted)): 22.9 µM | GI50 ([4]; OVCAR-3): 3.47 µM | CC50 ([4]; OVCAR-3, read-out: pLC50 (the source's name) (converted)): 66.1 µM | TGI ([4]; OVCAR-3, read-out: pTGI (converted)): 21.4 µM | GI50 ([5]; OVCAR-4): 5.01 µM | CC50 ([5]; OVCAR-4, read-out: pLC50 (the source's name) (converted)): 91.2 µM | TGI ([5]; OVCAR-4, read-out: pTGI (converted)): 42.7 µM | GI50 ([6]; OVCAR-8): 4.79 µM | CC50 ([6]; OVCAR-8, read-out: pLC50 (the source's name) (converted)): > 100 µM | TGI ([6]; OVCAR-8, read-out: pTGI (converted)): 42.7 µM | GI50 [7]: 3.24 µM | CC50 [7, 8]: > 100 µM | TGI ([7]; read-out: pTGI (converted)): 31.6 µM | GI50 (SK-OV-3): 1.95 µM | LC50 (SK-OV-3): > 100 µM | TGI (SK-OV-3; read-out: pTGI (converted)): 18.6 µM | GI50 (786-0): 0.0457 µM | LC50 (concentration killing 50% of cells) (786-0): 12.9 µM | TGI (786-0; read-out: pTGI (converted)): 1.17 µM | GI50 (CAKI-1): 0.12 µM | LC50 (CAKI-1): 15.1 µM | TGI (CAKI-1; read-out: pTGI (converted)): 0.676 µM | GI50 (RXF 393): 0.01 µM | LC50 (RXF 393): 0.389 µM | TGI (RXF 393; read-out: pTGI (converted)): 0.0246 µM | GI50 (TK-10): 3.55 µM | LC50 (TK-10): > 100 µM | TGI (TK-10; read-out: pTGI (converted)): 34.7 µM | GI50 (PC-3): 0.245 µM | LC50 (PC-3): 55 µM | TGI (PC-3; read-out: pTGI (converted)): 4.07 µM | GI50 (DU-145): 0.912 µM | LC50 (50% lethal concentration) (DU-145): 33.1 µM | TGI (DU-145; read-out: pTGI (converted)): 6.46 µM | GI50 (MCF7): 1.35 µM | LC50 (MCF7): > 100 µM | TGI (MCF7; read-out: pTGI (converted)): 16.2 µM | GI50 (MDA-MB-231): 1.7 µM | LC50 (MDA-MB-231): > 100 µM | TGI (MDA-MB-231; read-out: pTGI (converted)): 32.4 µM | GI50 (BT-549): 0.0214 µM | CC50 (BT-549; [8]): 57.5 µM | TGI (BT-549; read-out: pTGI (converted)): 5.37 µM | GI50 (T47D): 7.59 µM | CC50 (T47D; [8]): 83.2 µM | TGI (T47D; read-out: pTGI (converted)): 27.5 µM | GI50 (MDA-MB-468): 1.2 µM | LC50 (MDA-MB-468): 36.3 µM | TGI (MDA-MB-468; read-out: pTGI (converted)): 5.13 µM
